Experimental data as given in ChEMBL document CHEMBL3228027, “Synthesis and estrogenic properties of 17-epi-ethynylestradiol and its ether derivatives epimestranol and epiquinestrol” (J Med Chem, 1979).
The source made the active and inactive calls. No cut-off for these calls is given here.

Columns and labels:
Rattus norvegicus [1] = experiment: Estrogenic activity in immature rat administered orally with sesame oil as three doses by uterotropic assay relative to ethynylestradiol; type: functional
Method in brief: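 Six-point oral assay in immature rats, with three doses of ethynylestradiol standard and three doses of test compound in sesame oil, 9-15 rats per dose group. Dose-response lines were checked for linearity and parallelism. Relative potency and 95% confidence limits were computed, and values are combined from three assays.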

Rattus norvegicus [2] = experiment: Induction of vaginal cornification in ovariectomized mature rat at 0.025 to 0.1 mg/kg, po administered with sesame oil by Allen-Doisy method relative to control; type: functional; details: dose mg/kg 0.025-0.1
Method in brief: (§1)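 Allen-Doisy test in ovariectomized mature rats, 14-59 rats per compound and 4-20 per group. Dose ranges were set from the uterotropic results. A smear counted as positive if it was mainly nucleated or cornified epithelial cells with no leucocytes. Results are given as the dose ranges giving positive smears.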

[3] = Displacement of 17beta-[3H]estradiol from rabbit uterine estrogen receptor after 16 to 18 hrs by liquid scintillation counting; parameters: species or system Oryctolagus cuniculus
Method in brief: (§2)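 Rabbit uterine cytosol, 0.7 μg protein per tube, with 16000 dpm 17β-[3H]estradiol (113 Ci/mmol) in Tris-HCl pH 8.0, 0.001 M EDTA, 0.25 M sucrose. Eight concentrations from 1 × 10^-10 to 1 × 10^-4 M were run in duplicate and incubated 16-18 h at 4 °C. Bound and free were separated with dextran-coated charcoal, bound radioactivity was read by liquid scintillation, and results were compared with standards.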

Oryctolagus cuniculus [4] = organism: Oryctolagus cuniculus; experiment: Displacement of 17beta-[3H]estradiol from rabbit uterine estrogen receptor after 16 to 18 hrs by liquid scintillation counting relative to ethynylestradiol; method in brief: as §2
Rattus norvegicus [5] = experiment: Induction of vaginal cornification in ovariectomized mature rat at 0.005 to 0.010 mg/kg, po administered with sesame oil by Allen-Doisy method relative to control; type: functional; details: dose mg/kg 0.005-0.010; method in brief: as §1
Rattus norvegicus [6] = experiment: Induction of vaginal cornification in ovariectomized mature rat at 10 to 20 mg/kg, po administered with sesame oil by Allen-Doisy method relative to control; type: functional; details: dose mg/kg 10-20; method in brief: as §1
Oryctolagus cuniculus [7] = organism: Oryctolagus cuniculus; experiment: Displacement of 17beta-[3H]estradiol from rabbit uterine estrogen receptor at 1 x 10^-4 M after 16 to 18 hrs by liquid scintillation counting; method in brief: as §2
Rattus norvegicus [8] = experiment: Induction of vaginal cornification in ovariectomized mature rat at 0.25 to 0.5 mg/kg, po administered with sesame oil by Allen-Doisy method relative to control; type: functional; details: dose mg/kg 0.25-0.5; method in brief: as §1
Rattus norvegicus [9] = experiment: Induction of vaginal cornification in ovariectomized mature rat at 5 to 10 mg/kg, po administered with sesame oil by Allen-Doisy method relative to control; type: functional; details: dose mg/kg 5-10; method in brief: as §1
Rattus norvegicus [10] = experiment: Antiestrogenic activity in ethynylestradiol-stimulated immature rat assessed as doubling of uterine weight up to 3 mg/kg, po administered for three days by uterotropic assay; type: functional, organism-based; parameters: dose 3 mg/kg
Method in brief: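 Modified Edgren–Calhoun method in immature rats. The test material was given orally for 3 days together with enough ethynylestradiol to double uterine weight, and uterine weight was the end point.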

Compound | Ratio (Rattus norvegicus [1]) | Activity (Rattus norvegicus [2]) [%] | IC50 [3] [nM] | Ratio (Oryctolagus cuniculus [4]) | inhibition (Oryctolagus cuniculus [7]) | further results
C#C[C@]1(O)CC[C@H]2[C@@H]3CCc4cc(OC)ccc4[C@H]3CC[C@@]21C [MESTRANOL] | 0.84 | 11 | 200 | 0.0012 | – | –
C#C[C@]1(O)CC[C@H]2[C@@H]3CCc4cc(OC5CCCC5)ccc4[C@H]3CC[C@@]21C [QUINESTROL] | 1.66 | – | 6000 | 4e-05 | – | Activity (Rattus norvegicus [5]): 40%
C#C[C@]1(O)CC[C@H]2[C@@H]3CCc4cc(O)ccc4[C@H]3CC[C@@]21C [ETHINYL ESTRADIOL] | – | 10 | 0.24 | – | – | –
C#C[C@@]1(O)CC[C@H]2[C@@H]3CCc4cc(OC)ccc4[C@H]3CC[C@@]21C | 0.0023 | – | – | – | inactive | Activity (Rattus norvegicus [6]): 0%
C#C[C@@]1(O)CC[C@H]2[C@@H]3CCc4cc(OC5CCCC5)ccc4[C@H]3CC[C@@]21C | 0.05 | – | – | – | inactive | Activity (Rattus norvegicus [8]): 25%
C#C[C@@]1(O)CC[C@H]2[C@@H]3CCc4cc(O)ccc4[C@H]3CC[C@@]21C | – | – | 15 | 0.016 | – | Activity (Rattus norvegicus [9]): 0%; Activity (Rattus norvegicus [10]): inactive
